Experimental data as given in ChEMBL document CHEMBL1122793, “Synthesis, characterization, and properties of a group of platinum (IV) complexes” (J Med Chem, 1984).

Legend:
Format in all cases: functional, cell-based
Conditions in all cases: Mus musculus
L1210 [1] = test: Compound was evaluated for antitumor activity against 10e 6 L1210 cells implanted intraperitoneally into mice after treatment on day 1(maximum percentage toxicity)
Procedure, shortened: (§1)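 Mice received 10⁶ L1210 ascites cells ip and were treated ip on day 1 only. Treatment groups had six mice. The optimal dose was recorded in mg/kg, and activity was recorded as the maximum percent T/C, as defined in ref 9.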

L1210 [2] = test: Compound was evaluated for antitumor activity against 10e 6 L1210 cells implanted intraperitoneally into mice after treatment on day 1; procedure, shortened: as §1
L1210 [3] = test: Compound was evaluated for antitumor activity against 10e 6 L1210 cells implanted intraperitoneally into mice after treatment on days 1-5
Procedure, shortened: (§2)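 Mice were implanted ip with 10⁶ L1210 ascites cells and treated ip on days 1-5, with the dose given in mg/kg per injection. Groups had six mice each. The read-out was the optimal dose and the maximum percent T/C, as defined in ref 9.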

L1210 [4] = test: Compound was evaluated for antitumor activity against 10e 6 L1210 cells implanted intraperitoneally into mice after treatment on days 1-5 (maximum percentage toxicity); procedure, shortened: as §2
L1210 [5] = test: Compound was evaluated for antitumor activity against 10e 6 L1210 cells implanted intraperitoneally into mice after treatment on days 1-9
L1210 [6] = test: Compound was evaluated for antitumor activity against 10e 6 L1210 cells implanted intraperitoneally into mice after treatment on days 1-9 (maximum percentage toxicity)
L1210 [7] = test: Compound was evaluated for antitumor activity against 10e 6 L1210 cells implanted intraperitoneally into mice after treatment on day 1(maximum percentage toxicity)(reference 9); procedure, shortened: as §1
L1210 [8] = test: Compound was evaluated for antitumor activity against 10e 6 L1210 cells implanted intraperitoneally into mice after treatment on day 1(reference 9); procedure, shortened: as §1

Q: Which T/C (L1210 [1]) does the source give for Tetrachloro-diammonium platinum here?
A: Its T/C is 121%.

Q: And the Optimal dose (L1210 [2])?
A: The Optimal dose was 32 mg/kg.

Q: And the Optimal dose (L1210 [3])?
A: The Optimal dose was 4 mg/kg.

Q: What about the T/C (L1210 [4]) of the same substance?
A: Its T/C is 114%.

Q: For Dichloro-diammonium-platinum, which Optimal dose (L1210 [5]) is on record?
A: Its Optimal dose is 20 mg/kg.

Q: And the T/C (L1210 [1])?
A: Its T/C is 150%.

Q: What about the T/C (L1210 [6]) of the same substance?
A: Its T/C is 193%.

Q: What about the T/C (L1210 [7]) of the same substance?
A: Its T/C is 164%.

Q: What about the Optimal dose (L1210 [2]) of the same substance?
A: The Optimal dose was 48 mg/kg.

Q: What about the Optimal dose (L1210 [8]) of the same substance?
A: Its Optimal dose is 120 mg/kg.

Q: What about the Optimal dose (L1210 [3]) of the same substance?
A: The Optimal dose was 12 mg/kg.

Q: And the T/C (L1210 [4])?
A: Its T/C is 157%.

Q: Dichloro-dibromo-diammonium platinum was tested. Which T/C (L1210 [1]) did it give?
A: The T/C was 136%.

Q: What about the Optimal dose (L1210 [2]) of the same substance?
A: Its Optimal dose is 12 mg/kg.

Q: And the Optimal dose (L1210 [3])?
A: Its Optimal dose is 0.75 mg/kg.

Q: What about the T/C (L1210 [4]) of the same substance?
A: Its T/C is 129%.
